Results: ChEMBL document CHEMBL1126753, “1-Carboranyl-3-(2-methylaziridino)-2-propanol. Synthesis, selective uptake by B-16 melanoma, and selective cytotoxicity toward cancer cells” (J Med Chem, 1993)

Assays:
B16 [1] = assay: Boron incorporation into B-16 […] tumor cell after 24 hours; assay type: functional
How it was run: (§1)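 Cells grown to confluence in 150-mm dishes (about 5.0 × 10⁶ cells/dish), then exposed to carrier (1.5 ppm carborane or 200 ppm BPA-HCl) in Eagle-MEM with 10% FCS at 37 °C. Cells were washed thrice in Ca-Mg-free PBS, scraped, digested in HClO₄–H₂O₂ for 1 h at 75 °C, and filtered. Boron was measured by ICP-AES, untreated-dish boron subtracted, and reported as μg/10⁶ cells; two replicates, SD.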

B16 [2] = assay: Boron incorporation into B-16 […] tumor cell after 2 hours; assay type: functional; how it was run: as §1
IMR-32 = assay: (§2) Inhibition of growth of IMR 32 human tumor cell line; assay type: functional, cell-based
How it was run: (§3)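 1 × 10⁶ cells per 60-mm dish in Eagle-MEM plus 10% FCS, treated with 1, 2.5, 5, 10, 25, 50 or 100 ppm compound (DMSO vehicle) for 3 days at 37 °C in CO₂. Cells were washed with PBS, trypsinized and counted; the count is a percentage of untreated control, and IC50 is the concentration giving 50% of control cell number.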

Tumor cell line = assay: as §2; assay type: functional, cell-based; how it was run: as §3
TIG-1-20 [3] = assay: Boron incorporation into TIG-1-20 human fetal lung normal cell line after 2 hours; assay type: functional; how it was run: as §1
TIG-1-20 [4] = assay: Boron incorporation into TIG-1-20 human fetal lung normal cell line after 24 hours; assay type: functional; how it was run: as §1

| Structure (SMILES) | Boron incorporation (B16 [1]) [ug/10e6] | Boron incorporation (B16 [2]) | IC50 (IMR-32) [ppm g dm**-3] | IC50 (Tumor cell line) [M mol/dm 3] | Boron incorporation (TIG-1-20 [3]) [ug/10e6] | Boron incorporation (TIG-1-20 [4]) [ug/10e6] |
| --- | --- | --- | --- | --- | --- | --- |
| CC1CN1CC(O)CC1CC1 (stereo not given) | 0.26 | 0.25 µg | 8.2e-6 | 0.0000319 | 0.14 | 0.11 |
| NC(Cc1ccc(B(O)O)cc1)C(=O)O (stereo not given) | 0.28 | 0.22 ug/10e6 |  |  | 0.17 | 0.26 |
